Measurements of several laboratories.
Lines come from different studies, so protocols differ.
Target: Serine/threonine-protein kinase Nek5 (NEK5, Homo sapiens, UniProt Q6P3R8)
Residues used in one study (Q6P3R8 1-708): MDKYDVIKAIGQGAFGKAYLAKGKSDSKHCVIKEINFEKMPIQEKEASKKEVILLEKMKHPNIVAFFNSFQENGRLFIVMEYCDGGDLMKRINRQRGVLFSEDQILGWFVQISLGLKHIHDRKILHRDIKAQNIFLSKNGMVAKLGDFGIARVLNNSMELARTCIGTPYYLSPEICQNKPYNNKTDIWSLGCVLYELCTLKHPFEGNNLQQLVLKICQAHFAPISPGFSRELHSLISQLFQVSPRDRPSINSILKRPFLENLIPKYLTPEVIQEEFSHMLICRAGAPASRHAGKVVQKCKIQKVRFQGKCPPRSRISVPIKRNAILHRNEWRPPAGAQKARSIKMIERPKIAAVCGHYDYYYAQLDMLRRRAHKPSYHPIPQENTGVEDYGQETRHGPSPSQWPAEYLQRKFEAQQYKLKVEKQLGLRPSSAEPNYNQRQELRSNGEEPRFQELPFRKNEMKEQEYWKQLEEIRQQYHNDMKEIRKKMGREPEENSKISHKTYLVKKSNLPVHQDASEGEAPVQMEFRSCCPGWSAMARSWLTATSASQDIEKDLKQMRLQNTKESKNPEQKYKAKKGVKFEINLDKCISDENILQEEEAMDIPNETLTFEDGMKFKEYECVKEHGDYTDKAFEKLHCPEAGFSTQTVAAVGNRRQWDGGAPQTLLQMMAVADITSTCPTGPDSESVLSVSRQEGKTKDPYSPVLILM

SMILES	assay	conditions	remaining binding [%]
O=C(c1ccc(Nc2nccc(-c3cc4ccccc4s3)n2)cc1)N1CCC(N2CCCC2)CC1	binding, competition with immobilised ligand	1 µM	15
CN(CCCC(F)(F)F)c1nccc(-c2cnn3ncccc23)n1	binding	1 µM	100
CCOCCn1cc(C(=O)Nc2ccc(-n3nc(-c4cccnc4)cc3C(F)(F)F)cn2)ccc1=O	cell-free assay, competition with immobilised ligand	1 µM	100
F[C@@H]1CCN(c2nccc(-c3cnn4ncccc34)n2)C1	binding	1 µM	100
c1ccc(N2CCN(Cc3nc4ccccc4[nH]3)CC2)nc1	binding, competition with immobilised ligand	1 µM	100
COc1cnc(Nc2cccc(S(N)(=O)=O)c2)nc1N1CCN(c2ccccc2)CC1	binding, competition with immobilised ligand	1 µM	42
C[C@H](c1ccc(F)cc1)N(Cc1cccc(C(=O)O)c1)C(=O)c1cnc2ccccc2c1	cell-free assay, competition with immobilised ligand	1 µM	100
O=C(c1ccc(Nc2ncc(Cl)c(-c3ccc(Cl)s3)n2)cc1)N1CCC(N2CCCC2)CC1	binding, competition with immobilised ligand	1 µM	0
c1cncc(-c2cccc(Nc3nccc(NC4CCCCC4)n3)c2)c1	binding, competition with immobilised ligand	10 µM	49
CN(c1nccc(-c2cnn3ncccc23)n1)C1CC1	binding	1 µM	100
C[C@@H](c1ccc(-n2cnc3c(N)ncnc32)cc1)N1CCc2nn(C)c(Cc3ccccc3)c2C1=O	binding, competition with immobilised ligand	0.1 µM	92
C[C@@H]1CCN(c2nccc(-c3cnn4ncccc34)n2)C1	binding	1 µM	100
O=C(NCCCN1CCOCC1)c1ccc(Nc2nccc(-c3cc4ccccc4s3)n2)cc1	binding, competition with immobilised ligand	1 µM	4.4
O=C(Nc1c[nH]nc1C(=O)NC1CCNCC1)c1cc(F)cc(F)c1	binding, competition with immobilised ligand	1 µM	95
C=CC(=O)N1CCC(C(=O)NCC(=O)N2CCN(c3nc(-c4cnc(N)nc4C(F)F)nc(N4CCOCC4)n3)CC2)CC1	binding, competition with immobilised ligand	1 µM	100
C[C@@H](c1cccc(C#N)c1)n1cc(Cl)cc(C(N)=O)c1=N	cell-free assay, competition with immobilised ligand	1 µM	100
N[C@H]1CCN(c2nccc(-c3cnn4ncccc34)n2)C1	binding	1 µM	87
Cc1noc([C@H]2C[C@@H](c3ccc(C(F)(F)F)cc3)CN(C(=O)N3CCS(=O)(=O)C3)C2)n1	cell-free assay, competition with immobilised ligand	1 µM	100
CN(C)c1nccc(-c2cnn3ncccc23)n1	binding	1 µM	100
CC(=O)N1CCC(c2ccc(C(=O)NC(=N)N)cc2C(F)(F)F)CC1	cell-free assay, competition with immobilised ligand	1 µM	100
Nc1ncc2c(n1)-c1c([nH]c3ccc(C#CC4CC4)cc13)CCCC2	binding, competition with immobilised ligand	1 µM	100
